# Test results published in ChEMBL document CHEMBL4715736, “Identification of anticancer agents based on the thieno[2,3-b]pyridine and 1H-pyrazole molecular scaffolds” (2016).
# Key:
# Assay type in all cases: functional
# MCF7 = experiment: Growth inhibition of human MCF7 cells assessed as cell growth at 1 uM incubated for 48 hrs by sulforhodamine B assay relative to control; conditions: read-out: Activity
# NCI-H226 = experiment: Growth inhibition of human NCI-H226 cells assessed as cell growth at 100 uM incubated for 48 hrs by sulforhodamine B assay relative to control; conditions: read-out: Activity
# HT-29 = experiment: Growth inhibition of human HT-29 cells assessed as cell growth at 0.1 uM incubated for 48 hrs by sulforhodamine B assay relative to control; conditions: read-out: Activity
# SF-295 [1] = experiment: Growth inhibition of human SF-295 cells assessed as cell growth at 1 uM incubated for 48 hrs by sulforhodamine B assay relative to control; conditions: read-out: Activity
# CCRF-CEM = experiment: Growth inhibition of human CCRF-CEM cells assessed as cell growth at 0.1 uM incubated for 48 hrs by sulforhodamine B assay relative to control; conditions: read-out: Activity
# Summary of the method: (§1)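 NCI Developmental Therapeutics Program NCI60 panel. Compounds that were active in the 10 µM one-dose screen went on to dose–response testing. Growth at each concentration is expressed relative to untreated control (100%). GI50 (concentration giving 50% of maximal inhibition of proliferation) and TGI (concentration giving total growth inhibition) were derived from the curves.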
# U-251 = experiment: Growth inhibition of human U-251 cells assessed as cell growth at 1 uM incubated for 48 hrs by sulforhodamine B assay relative to control; conditions: read-out: Activity
# MDA-MB-435 = experiment: Growth inhibition of human MDA-MB-435 cells assessed as cell growth at 0.1 uM incubated for 48 hrs by sulforhodamine B assay relative to control; conditions: read-out: Activity
# CAKI-1 = experiment: Growth inhibition of human CAKI-1 cells assessed as cell growth at 100 uM incubated for 48 hrs by sulforhodamine B assay relative to control; conditions: read-out: Activity; summary of the method: as §1
# KM12 = experiment: Growth inhibition of human KM12 cells assessed as cell growth at 100 uM incubated for 48 hrs by sulforhodamine B assay relative to control; conditions: read-out: Activity
# HCT-116 = experiment: Growth inhibition of human HCT-116 cells assessed as cell growth at 0.01 uM incubated for 48 hrs by sulforhodamine B assay relative to control; conditions: read-out: Activity
# A498 [2] = experiment: Growth inhibition of human A498 cells assessed as cell growth at 0.1 uM incubated for 48 hrs by sulforhodamine B assay relative to control; conditions: read-out: Activity; summary of the method: as §1
# MOLT-4 [3] = experiment: Growth inhibition of human MOLT-4 cells assessed as cell growth at 0.01 uM incubated for 48 hrs by sulforhodamine B assay relative to control; conditions: read-out: Activity
# MDA-MB-231 [4] = experiment: Growth inhibition of human MDA-MB-231 cells assessed as cell growth at 0.01 uM incubated for 48 hrs by sulforhodamine B assay relative to control; conditions: read-out: Activity
# MDA-MB-468 = experiment: Growth inhibition of human MDA-MB-468 cells assessed as cell growth at 1 uM incubated for 48 hrs by sulforhodamine B assay relative to control; conditions: read-out: Activity
# UACC-257 [5] = experiment: Growth inhibition of human UACC-257 cells assessed as cell growth at 0.01 uM incubated for 48 hrs by sulforhodamine B assay relative to control; conditions: read-out: Activity
# OVCAR-4 = experiment: Growth inhibition of human OVCAR-4 cells assessed as cell growth at 0.1 uM incubated for 48 hrs by sulforhodamine B assay relative to control; conditions: read-out: Activity
# TK-10 = experiment: Growth inhibition of human TK-10 cells assessed as cell growth at 0.1 uM incubated for 48 hrs by sulforhodamine B assay relative to control; conditions: read-out: Activity
# MOLT-4 [6] = experiment: Growth inhibition of human MOLT-4 cells incubated for 48 hrs by sulforhodamine B assay; conditions: for CC50: read-out: LC50 (the source's name)
# Summary of the method: (§2)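 NCI60 panel at the NCI Developmental Therapeutics Program. Only compounds active in the 10 µM screen went to dose-response testing. GI50, the concentration giving 50% of maximal inhibition of proliferation, and TGI, the concentration giving total growth inhibition, were derived from the dose-response curves.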
# LOX IMVI [7] = experiment: Growth inhibition of human LOX IMVI cells assessed as cell growth at 1 uM incubated for 48 hrs by sulforhodamine B assay relative to control; conditions: read-out: Activity
# SF-295 [8] = experiment: Growth inhibition of human SF-295 cells incubated for 48 hrs by sulforhodamine B assay
# Summary of the method: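 NCI DTP 60-line human tumour panel. Dose-response curves were run only for ligands active in the initial 10 µM screen. GI50 (concentration giving 50% of maximal inhibition of proliferation) and TGI (concentration giving total growth inhibition) were derived from these curves.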
# NCI-H460 = experiment: Growth inhibition of human NCI-H460 cells assessed as cell growth at 0.1 uM incubated for 48 hrs by sulforhodamine B assay relative to control; conditions: read-out: Activity
# RPMI-8226 = experiment: Growth inhibition of human RPMI-8226 cells assessed as cell growth at 0.1 uM incubated for 48 hrs by sulforhodamine B assay relative to control; conditions: read-out: Activity
# 786-0 = experiment: Growth inhibition of human 786-0 cells assessed as cell growth at 100 uM incubated for 48 hrs by sulforhodamine B assay relative to control; conditions: read-out: Activity
# NCI-H322M [9] = experiment: Growth inhibition of human NCI-H322M cells assessed as cell growth at 1 uM incubated for 48 hrs by sulforhodamine B assay relative to control; conditions: read-out: Activity
# NCI-H322M [10] = experiment: Growth inhibition of human NCI-H322M cells assessed as cell growth at 100 uM incubated for 48 hrs by sulforhodamine B assay relative to control; conditions: read-out: Activity
# MDA-MB-231 [11] = experiment: Growth inhibition of human MDA-MB-231 cells incubated for 48 hrs by sulforhodamine B assay; conditions: for CC50: read-out: LC50 (the source's name); summary of the method: as §2
# PC-3 = experiment: Growth inhibition of human PC-3 cells assessed as cell growth at 100 uM incubated for 48 hrs by sulforhodamine B assay relative to control; conditions: read-out: Activity
# IGROV-1 = experiment: Growth inhibition of human IGROV-1 cells assessed as cell growth at 100 uM incubated for 48 hrs by sulforhodamine B assay relative to control; conditions: read-out: Activity
# LOX IMVI [12] = experiment: Growth inhibition of human LOX IMVI cells assessed as cell growth at 0.1 uM incubated for 48 hrs by sulforhodamine B assay relative to control; conditions: read-out: Activity
# K562 = experiment: Growth inhibition of human K562 cells incubated for 48 hrs by sulforhodamine B assay; summary of the method: as §2
# SW-620 = experiment: Growth inhibition of human SW-620 cells assessed as cell growth at 0.01 uM incubated for 48 hrs by sulforhodamine B assay relative to control; conditions: read-out: Activity
# MOLT-4 [13] = experiment: Growth inhibition of human MOLT-4 cells assessed as cell growth at 0.1 uM incubated for 48 hrs by sulforhodamine B assay relative to control; conditions: read-out: Activity
# A498 [14] = experiment: Growth inhibition of human A498 cells assessed as cell growth at 1 uM incubated for 48 hrs by sulforhodamine B assay relative to control; conditions: read-out: Activity; summary of the method: as §1
# UACC-257 [15] = experiment: Growth inhibition of human UACC-257 cells assessed as cell growth at 1 uM incubated for 48 hrs by sulforhodamine B assay relative to control; conditions: read-out: Activity
# SNB-19 = experiment: Growth inhibition of human SNB-19 cells assessed as cell growth at 1 uM incubated for 48 hrs by sulforhodamine B assay relative to control; conditions: read-out: Activity
smiles,measurement,setting,value
COc1cccc(NC(=O)c2sc3nc4c(cc3c2N)CN(Cc2ccccc2)CC4)c1,growth at 1 µM,MCF7,40%
same,growth at 100 µM,NCI-H226,-29%
same,growth at 0.1 µM,HT-29,103%
same,growth at 1 µM,SF-295 [1],77%
same,growth at 0.1 µM,CCRF-CEM,98%
same,growth at 1 µM,U-251,72%
same,growth at 0.1 µM,MDA-MB-435,91%
same,growth at 100 µM,CAKI-1,11%
same,growth at 100 µM,KM12,-37%
same,growth at 0.01 µM,HCT-116,91%
same,growth at 0.1 µM,A498 [2],84%
same,growth at 0.01 µM,MOLT-4 [3],102%
same,growth at 0.01 µM,MDA-MB-231 [4],107%
same,growth at 1 µM,MDA-MB-468,64%
same,growth at 0.01 µM,UACC-257 [5],94%
same,growth at 0.1 µM,OVCAR-4,93%
same,growth at 0.1 µM,TK-10,104%
same,GI50,MOLT-4 [6],21.9 µM
same,TGI,MOLT-4 [6],> 100 µM
same,CC50,MOLT-4 [6],> 100 µM
same,growth at 1 µM,LOX IMVI [7],86%
same,GI50,SF-295 [8],3.05 µM
same,LC50 (concentration killing 50% of cells),SF-295 [8],94.3 µM
same,TGI,SF-295 [8],19.4 µM
same,growth at 0.1 µM,NCI-H460,101%
same,growth at 0.1 µM,RPMI-8226,101%
same,growth at 100 µM,786-0,-47%
same,growth at 1 µM,NCI-H322M [9],83%
same,growth at 100 µM,NCI-H322M [10],18%
same,GI50,MDA-MB-231 [11],11.4 µM
same,TGI,MDA-MB-231 [11],75.3 µM
same,CC50,MDA-MB-231 [11],> 100 µM
same,growth at 100 µM,PC-3,-2%
same,growth at 100 µM,IGROV-1,4%
same,growth at 0.1 µM,LOX IMVI [12],102%
same,GI50,K562,0.53 µM
same,LC50 (concentration killing 50% of cells),K562,> 100 µM
same,TGI,K562,> 100 µM
same,growth at 0.01 µM,SW-620,100%
same,growth at 0.1 µM,MOLT-4 [13],104%
same,growth at 1 µM,A498 [14],79%
same,growth at 1 µM,UACC-257 [15],78%
same,growth at 1 µM,SNB-19,82%
Cc1cccc(NC(=O)c2sc3nc4c(cc3c2N)C(=O)CCC4)c1,growth at 1 µM,MCF7,18%
same,growth at 100 µM,NCI-H226,-15%
same,growth at 0.1 µM,HT-29,70%
same,growth at 1 µM,SF-295 [1],9%
same,growth at 0.1 µM,CCRF-CEM,90%
same,growth at 1 µM,U-251,17%
same,growth at 0.1 µM,MDA-MB-435,4%
same,growth at 100 µM,CAKI-1,-22%
same,growth at 100 µM,KM12,-58%
same,growth at 0.01 µM,HCT-116,93%
same,growth at 0.1 µM,A498 [2],32%
same,growth at 0.01 µM,MOLT-4 [3],97%
same,growth at 0.01 µM,MDA-MB-231 [4],99%
same,growth at 1 µM,MDA-MB-468,5%
same,growth at 0.01 µM,UACC-257 [5],82%
same,growth at 0.1 µM,OVCAR-4,82%
same,growth at 0.1 µM,TK-10,82%
same,TGI,MOLT-4 [6],> 100 µM
same,CC50,MOLT-4 [6],> 100 µM
same,growth at 1 µM,LOX IMVI [7],47%
same,GI50,SF-295 [8],0.175 µM
same,LC50 (concentration killing 50% of cells),SF-295 [8],> 100 µM
same,TGI,SF-295 [8],≥ 100 µM
same,growth at 0.1 µM,NCI-H460,83%
same,growth at 0.1 µM,RPMI-8226,94%
same,growth at 100 µM,786-0,2%
same,growth at 1 µM,NCI-H322M [9],48%
same,growth at 100 µM,NCI-H322M [10],-22%
same,GI50,MDA-MB-231 [11],0.559 µM
same,TGI,MDA-MB-231 [11],≥ 100 µM
same,CC50,MDA-MB-231 [11],> 100 µM
same,growth at 100 µM,PC-3,-26%
same,growth at 100 µM,IGROV-1,-4%
same,growth at 0.1 µM,LOX IMVI [12],91%
same,GI50,K562,0.144 µM
same,LC50 (concentration killing 50% of cells),K562,> 100 µM
same,TGI,K562,> 100 µM
same,growth at 0.01 µM,SW-620,94%
same,growth at 0.1 µM,MOLT-4 [13],95%
same,growth at 1 µM,A498 [14],-11%
same,growth at 1 µM,UACC-257 [15],53%
same,growth at 1 µM,SNB-19,33%
